Data: PMC9594912 (International Journal of Nanomedicine, 2022)

Experiments:
[1] = biological target: P-gp (Homo sapiens, UniProt P08183); experiment: Caco-2 transport with P-gp inhibitor Ver; format: in vitro ADME; details: Ver 100 μmol/L; increase taken to indicate a substrate of P-gp
In short: (§1)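 Bidirectional transport across 21-day Caco-2 monolayers (TEER >300 Ω·cm2) in pH 7.4 HBSS. Free or liposomal test compound at 2.5, 5, 10 μg/mL, with efflux inhibitor added: verapamil 100 μmol/L (P-gp), indomethacin 200 μmol/L (MRP2) or reserpine 50 μmol/L (BCRP). Receiver sampled at 30–180 min with replacement. Triplicate runs; Papp from ΔQ/Δt, area and C0.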

[2] = biological target: MRP2 (Rattus norvegicus, UniProt Q63120); experiment: SPIP with MRP2 inhibitor indomethacin; format: in vivo, rats; details: Indo 200 μmol/L; increase taken to indicate a substrate of MRP2
Chain of MRP2 (Rattus norvegicus, UniProt Q63120) (Q63120 whole entry, the tested form may be a part): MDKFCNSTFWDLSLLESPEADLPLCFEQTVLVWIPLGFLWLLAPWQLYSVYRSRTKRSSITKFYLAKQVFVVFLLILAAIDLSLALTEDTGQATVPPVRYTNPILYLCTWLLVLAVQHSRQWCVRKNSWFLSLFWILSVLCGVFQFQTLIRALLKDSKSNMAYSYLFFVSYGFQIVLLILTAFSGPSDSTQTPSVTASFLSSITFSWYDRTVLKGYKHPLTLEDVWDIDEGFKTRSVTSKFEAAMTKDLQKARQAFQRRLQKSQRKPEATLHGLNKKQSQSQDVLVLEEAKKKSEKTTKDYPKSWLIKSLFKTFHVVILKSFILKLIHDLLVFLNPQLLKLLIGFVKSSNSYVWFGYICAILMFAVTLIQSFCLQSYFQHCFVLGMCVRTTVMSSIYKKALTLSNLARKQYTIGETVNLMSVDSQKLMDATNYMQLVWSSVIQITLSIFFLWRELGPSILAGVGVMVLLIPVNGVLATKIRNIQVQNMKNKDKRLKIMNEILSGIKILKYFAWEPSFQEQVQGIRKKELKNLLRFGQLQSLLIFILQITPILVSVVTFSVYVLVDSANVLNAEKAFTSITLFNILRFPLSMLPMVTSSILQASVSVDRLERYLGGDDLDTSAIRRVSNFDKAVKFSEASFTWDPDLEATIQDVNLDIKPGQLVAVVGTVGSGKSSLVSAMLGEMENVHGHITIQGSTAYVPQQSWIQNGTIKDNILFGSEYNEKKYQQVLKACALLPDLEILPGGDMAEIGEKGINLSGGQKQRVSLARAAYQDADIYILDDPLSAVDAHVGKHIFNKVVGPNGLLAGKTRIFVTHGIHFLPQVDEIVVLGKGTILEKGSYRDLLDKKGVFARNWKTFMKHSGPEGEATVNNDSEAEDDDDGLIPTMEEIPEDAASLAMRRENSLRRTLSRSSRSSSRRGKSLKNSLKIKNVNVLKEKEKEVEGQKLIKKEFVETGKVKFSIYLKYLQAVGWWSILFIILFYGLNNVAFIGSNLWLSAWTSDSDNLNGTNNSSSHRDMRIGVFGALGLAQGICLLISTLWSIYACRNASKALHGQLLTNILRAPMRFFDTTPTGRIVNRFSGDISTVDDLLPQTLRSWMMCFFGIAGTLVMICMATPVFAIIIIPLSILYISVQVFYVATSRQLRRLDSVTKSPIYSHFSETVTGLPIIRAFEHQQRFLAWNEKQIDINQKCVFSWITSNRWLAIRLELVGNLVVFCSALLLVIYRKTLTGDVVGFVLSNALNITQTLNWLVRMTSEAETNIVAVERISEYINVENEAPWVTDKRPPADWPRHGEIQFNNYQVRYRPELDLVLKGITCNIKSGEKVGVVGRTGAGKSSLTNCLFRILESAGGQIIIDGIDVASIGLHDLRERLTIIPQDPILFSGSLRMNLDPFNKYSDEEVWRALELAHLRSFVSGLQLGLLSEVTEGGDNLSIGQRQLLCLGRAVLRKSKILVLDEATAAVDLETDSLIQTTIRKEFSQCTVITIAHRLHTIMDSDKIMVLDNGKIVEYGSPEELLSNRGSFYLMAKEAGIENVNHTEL

[3] = tested on: intestinal segments (duodenum, jejunum, ileum and colon); experiment: In situ single-pass intestinal perfusion; format: in vivo, rats; details: 125, 250, 500 μg/mL; taken to indicate passive diffusion
[4] = Transport study in Caco-2 cell monolayer; format: in vitro ADME; details: human, Caco-2, pH 7.4
In short: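 Caco-2 cells grown in α-MEM with 20% FBS, 1% NEAA, 4 mM glutamine and pen/strep. Seeded on transwells and cultured 21 days; monolayers with TEER >300 Ω·cm2 used. In pH 7.4 HBSS, free or liposomal test compound (2.5, 5, 10 μg/mL) added apically (A→B) or basolaterally (B→A). Receiver sampled at 30–180 min with replacement. Triplicate runs; Papp from ΔQ/Δt, area and C0; efflux ratio derived.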

[5] = biological target: T1, BCRP (Homo sapiens, UniProt Q9UNQ0); experiment: Caco-2 transport with BCRP inhibitor Res; format: in vitro ADME; details: Res 50 μmol/L; increase taken to indicate a substrate of BCRP
T1 sequence (Q9UNQ0 1-655): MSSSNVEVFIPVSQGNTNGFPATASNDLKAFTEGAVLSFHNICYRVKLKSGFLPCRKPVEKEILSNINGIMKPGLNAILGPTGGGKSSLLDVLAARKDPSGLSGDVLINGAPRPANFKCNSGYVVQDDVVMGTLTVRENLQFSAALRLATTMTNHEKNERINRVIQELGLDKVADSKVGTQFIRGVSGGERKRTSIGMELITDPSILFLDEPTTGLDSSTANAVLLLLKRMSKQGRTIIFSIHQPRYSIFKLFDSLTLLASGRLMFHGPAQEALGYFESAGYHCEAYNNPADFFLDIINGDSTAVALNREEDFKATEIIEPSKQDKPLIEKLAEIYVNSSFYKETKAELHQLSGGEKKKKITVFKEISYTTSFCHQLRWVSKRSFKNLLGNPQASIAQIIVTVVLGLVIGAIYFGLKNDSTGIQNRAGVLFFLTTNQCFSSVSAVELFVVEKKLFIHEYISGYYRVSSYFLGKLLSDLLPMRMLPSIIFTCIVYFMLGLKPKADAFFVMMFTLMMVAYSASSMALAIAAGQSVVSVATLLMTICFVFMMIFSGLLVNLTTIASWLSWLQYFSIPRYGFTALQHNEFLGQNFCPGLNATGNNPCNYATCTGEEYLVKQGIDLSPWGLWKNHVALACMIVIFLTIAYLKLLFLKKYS
In short: as §1

[6] = biological target: MRP2 (Homo sapiens, UniProt Q92887); experiment: Caco-2 transport with MRP2 inhibitor Indo; format: in vitro ADME; details: Indo 200 μmol/L; increase taken to indicate a substrate of MRP2
Chain of MRP2 (Homo sapiens, UniProt Q92887) (Q92887 whole entry): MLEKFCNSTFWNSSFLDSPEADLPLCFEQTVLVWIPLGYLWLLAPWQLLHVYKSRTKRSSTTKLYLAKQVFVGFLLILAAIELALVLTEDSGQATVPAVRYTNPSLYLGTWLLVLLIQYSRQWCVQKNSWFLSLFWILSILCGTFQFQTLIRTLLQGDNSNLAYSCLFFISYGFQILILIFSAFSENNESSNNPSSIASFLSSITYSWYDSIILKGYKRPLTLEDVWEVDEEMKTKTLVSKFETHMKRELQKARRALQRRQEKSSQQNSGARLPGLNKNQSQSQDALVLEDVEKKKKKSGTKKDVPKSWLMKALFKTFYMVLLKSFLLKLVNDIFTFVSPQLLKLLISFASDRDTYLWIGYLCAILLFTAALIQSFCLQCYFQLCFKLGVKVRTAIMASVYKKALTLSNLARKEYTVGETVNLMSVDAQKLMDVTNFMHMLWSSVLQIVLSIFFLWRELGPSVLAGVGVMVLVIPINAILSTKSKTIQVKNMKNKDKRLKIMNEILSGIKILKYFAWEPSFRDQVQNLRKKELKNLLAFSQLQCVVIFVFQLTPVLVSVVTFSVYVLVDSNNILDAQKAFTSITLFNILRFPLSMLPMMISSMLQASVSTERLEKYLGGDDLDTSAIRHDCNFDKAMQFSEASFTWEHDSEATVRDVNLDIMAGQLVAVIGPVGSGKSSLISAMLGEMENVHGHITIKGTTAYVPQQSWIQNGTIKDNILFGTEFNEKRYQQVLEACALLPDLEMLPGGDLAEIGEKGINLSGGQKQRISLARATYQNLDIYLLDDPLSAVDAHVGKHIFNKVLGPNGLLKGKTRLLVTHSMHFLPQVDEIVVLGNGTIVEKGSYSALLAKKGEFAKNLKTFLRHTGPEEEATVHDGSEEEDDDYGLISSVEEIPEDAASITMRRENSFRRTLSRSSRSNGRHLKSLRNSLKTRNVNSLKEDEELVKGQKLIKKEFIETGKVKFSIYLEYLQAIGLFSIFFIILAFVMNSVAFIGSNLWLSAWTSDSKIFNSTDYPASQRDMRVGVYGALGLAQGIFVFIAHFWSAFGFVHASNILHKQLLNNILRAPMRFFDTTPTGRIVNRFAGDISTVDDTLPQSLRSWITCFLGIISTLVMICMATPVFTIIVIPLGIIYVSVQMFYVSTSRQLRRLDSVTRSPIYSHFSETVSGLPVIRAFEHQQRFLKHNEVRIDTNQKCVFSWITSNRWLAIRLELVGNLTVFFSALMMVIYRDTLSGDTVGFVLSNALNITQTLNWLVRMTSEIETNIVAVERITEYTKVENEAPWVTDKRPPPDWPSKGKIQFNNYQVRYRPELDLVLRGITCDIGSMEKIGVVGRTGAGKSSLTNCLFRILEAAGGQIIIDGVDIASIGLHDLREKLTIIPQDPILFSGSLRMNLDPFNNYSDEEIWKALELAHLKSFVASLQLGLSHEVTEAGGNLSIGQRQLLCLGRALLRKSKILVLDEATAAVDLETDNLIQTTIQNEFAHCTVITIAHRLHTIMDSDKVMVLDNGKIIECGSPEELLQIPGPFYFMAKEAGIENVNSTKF
In short: as §1

[7] = tested on: P-gp; experiment: SPIP with P-gp inhibitor verapamil; details: Ver 100 μmol/L; increase taken to indicate a substrate of P-gp
[8] = biological target: T2, BCRP (Rattus norvegicus, UniProt Q80W57); experiment: SPIP with BCRP inhibitor reserpine; format: in vivo, rats; details: Res 50 μmol/L; increase taken to indicate a substrate of BCRP
T2 sequence (Q80W57 1-657): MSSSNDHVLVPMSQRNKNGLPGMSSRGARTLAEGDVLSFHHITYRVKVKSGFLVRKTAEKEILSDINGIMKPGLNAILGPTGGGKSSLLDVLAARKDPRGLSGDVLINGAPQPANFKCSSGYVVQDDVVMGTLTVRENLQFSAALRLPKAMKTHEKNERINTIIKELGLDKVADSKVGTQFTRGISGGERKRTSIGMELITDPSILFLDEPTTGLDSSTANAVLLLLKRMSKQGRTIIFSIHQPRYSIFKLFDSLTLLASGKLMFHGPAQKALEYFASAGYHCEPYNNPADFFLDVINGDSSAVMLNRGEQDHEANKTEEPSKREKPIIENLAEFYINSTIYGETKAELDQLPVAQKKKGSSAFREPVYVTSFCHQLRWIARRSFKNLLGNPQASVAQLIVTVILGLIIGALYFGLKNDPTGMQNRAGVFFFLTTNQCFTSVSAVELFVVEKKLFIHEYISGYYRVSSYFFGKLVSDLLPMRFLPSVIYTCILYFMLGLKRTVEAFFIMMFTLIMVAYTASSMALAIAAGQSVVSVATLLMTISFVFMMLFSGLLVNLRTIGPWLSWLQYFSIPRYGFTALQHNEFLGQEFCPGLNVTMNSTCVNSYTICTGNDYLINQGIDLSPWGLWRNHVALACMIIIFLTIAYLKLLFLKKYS

[9] = RAW264.7 cell viability, MTT assay; format: cell-based; details: mouse, RAW 264.7 macrophages
In short: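 Log-phase RAW264.7 macrophages seeded at 10,000/well in 96-well plates and grown 24 h. Treated for 24 h with graded concentrations of free or liposomal test compound, 6 replicate wells per group. Then 0.5% MTT added for 4 h, formazan dissolved in DMSO, absorbance read at 490 nm.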

[10] = tested on: Caco-2 cells; experiment: Caco-2 cell viability, MTT assay; format: cell-based, human
In short: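 Caco-2 cells seeded at 10,000/well in 96-well plates and grown 24 h at 37°C, 5% CO2. Exposed to increasing concentrations of free or liposomal test compound for 4 h, with α-MEM as negative control. Then 0.5% MTT added for 4 h at 37°C, formazan dissolved in DMSO, A490 read. Viability expressed as percent of control.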

[11] = In vitro drug release; format: physicochemical; details: PBS (pH 7.4), 24 hours, 37°C
In short: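 Dialysis bags holding 2 mL of free suspension or liposomes with equal drug content. Immersed in 60 mL PBS pH 7.4, SGF or SIF, each with 0.5% Tween-80, shaken at 37°C, 100 rpm. 1 mL withdrawn at intervals and replaced with fresh medium. Drug quantified by HPLC (C18, methanol:water 80:20, 254 nm). Cumulative release % calculated with sampling correction, then fitted to kinetic models.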

[12] = tested on: RAW264.7 macrophages stimulated by LPS; experiment: NO release and ELISA of TNF-α, IL-6 and IL-10 in LPS-stimulated RAW264.7; format: cell-based, mouse; details: LPS 1 µg/mL, paeonol 5 μg/mL, Pae-Lips 2.5, 5, 10 μg/mL
In short: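 RAW264.7 cells (DMEM, 20% FBS, 37°C, 5% CO2) seeded at 15,000/well and grown 24 h. Pretreated 2 h with free test compound (5 μg/mL final) or liposomes (2.5, 5, 10 μg/mL final). Then stimulated with LPS 1 µg/mL final (unstimulated control kept) for 20 h. Supernatant NO measured by kit; IL-6, TNF-α and IL-10 by ELISA.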

[13] = tested on: UC induced by DSS; experiment: DSS colitis: histological examination of colon; format: in vivo, Balb/c mice; details: SASP 500 mg/kg; Pae-Lips-H 400 mg/kg
In short: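 Male Balb/c mice (10 weeks, n = 6/group) given 3% (w/v) DSS in drinking water for 7 days. Dosed by gavage twice daily, suspended in 0.5% CMC-Na. Distal colon (~2 cm) fixed in 10% formaldehyde and HE-stained. Scored for mucosal inflammation severity, lesion extent and crypt damage.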

Chain of P-gp (Homo sapiens, UniProt P08183) (P08183 whole entry): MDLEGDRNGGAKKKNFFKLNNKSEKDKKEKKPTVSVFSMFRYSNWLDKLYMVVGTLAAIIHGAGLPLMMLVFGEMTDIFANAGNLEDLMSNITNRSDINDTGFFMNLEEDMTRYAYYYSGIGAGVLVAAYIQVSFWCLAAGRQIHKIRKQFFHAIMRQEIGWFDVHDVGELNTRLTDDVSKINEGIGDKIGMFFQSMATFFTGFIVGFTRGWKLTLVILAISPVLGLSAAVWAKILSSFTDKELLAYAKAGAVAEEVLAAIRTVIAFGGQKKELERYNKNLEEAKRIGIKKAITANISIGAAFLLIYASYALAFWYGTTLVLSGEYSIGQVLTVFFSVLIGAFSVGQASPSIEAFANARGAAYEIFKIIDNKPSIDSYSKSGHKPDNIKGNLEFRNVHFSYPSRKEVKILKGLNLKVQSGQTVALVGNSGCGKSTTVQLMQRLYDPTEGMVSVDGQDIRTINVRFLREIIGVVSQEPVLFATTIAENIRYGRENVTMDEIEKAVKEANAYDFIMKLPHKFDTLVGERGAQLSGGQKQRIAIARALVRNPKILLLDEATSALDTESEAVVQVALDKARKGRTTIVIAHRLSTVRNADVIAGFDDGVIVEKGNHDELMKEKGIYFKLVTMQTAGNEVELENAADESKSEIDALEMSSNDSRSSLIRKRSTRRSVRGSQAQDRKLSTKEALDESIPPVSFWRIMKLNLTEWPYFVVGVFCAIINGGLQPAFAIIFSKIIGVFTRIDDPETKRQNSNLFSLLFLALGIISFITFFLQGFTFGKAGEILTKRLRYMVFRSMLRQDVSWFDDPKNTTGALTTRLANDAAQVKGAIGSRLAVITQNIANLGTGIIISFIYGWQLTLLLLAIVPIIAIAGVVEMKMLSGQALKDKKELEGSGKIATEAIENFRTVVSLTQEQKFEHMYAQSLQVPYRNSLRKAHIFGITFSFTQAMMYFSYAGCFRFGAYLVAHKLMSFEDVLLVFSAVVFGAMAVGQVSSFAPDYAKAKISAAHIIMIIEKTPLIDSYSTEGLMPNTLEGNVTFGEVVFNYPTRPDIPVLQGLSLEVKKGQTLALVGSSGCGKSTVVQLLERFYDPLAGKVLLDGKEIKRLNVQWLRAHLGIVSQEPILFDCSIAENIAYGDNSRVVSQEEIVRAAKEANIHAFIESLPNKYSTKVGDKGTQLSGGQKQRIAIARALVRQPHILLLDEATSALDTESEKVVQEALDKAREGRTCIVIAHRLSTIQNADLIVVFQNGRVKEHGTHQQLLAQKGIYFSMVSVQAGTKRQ

SMILES: COc1ccc(C(C)=O)c(O)c1 [Paeonol, 2’-hydroxy-4’-methoxyacetophenone]
- Papp value (AP-BL) with Ver [1]: significantly increased
- Papp in each intestinal segment after adding Indo [2]: significantly increased
- Papp values at different concentrations [3]: no significant difference
- Papp A→B at 180 min, 2.5 μg/mL [4]: 3.25 ± 0.32 ×10⁻⁶ cm/s
- Papp A→B at 180 min, 5 μg/mL [4]: 3.62 ± 0.13 ×10⁻⁶ cm/s
- Papp A→B at 180 min, 10 μg/mL [4]: 3.65 ± 0.52 ×10⁻⁶ cm/s
- Papp B→A at 180 min, 2.5 μg/mL [4]: 4.17 ± 0.22 ×10⁻⁶ cm/s
- Papp B→A at 180 min, 5 μg/mL [4]: 5.19 ± 0.3 ×10⁻⁶ cm/s
- Papp B→A at 180 min, 10 μg/mL [4]: 5.32 ± 0.67 ×10⁻⁶ cm/s
- Papp value (AP-BL) with Res [5]: significantly increased
- Papp value (AP-BL) with Indo [6]: significantly increased
- Papp in each intestinal segment after adding Ver [7]: significantly increased
- Papp in each intestinal segment after adding Res [8]: significantly increased
- viability at 24 h, 5 μg/mL [9]: > 80%
- Caco-2 cell viability ([10]; concentration exceeds 10 μg/mL): significantly reduced
- survival rate of Caco-2 cells ([10]; within 10 μg/mL, 4 hours): greater than 90%
- cumulative release percentage (P%) [11]: 36.05 ± 2.94%
- IL-10 level vs LPS group [12]: increased
- IL-6 level vs LPS group ([12]; p < 0.05): decreased
- NO level vs LPS group ([12]; p < 0.05): decreased
- TNF-α level vs LPS group ([12]; p < 0.05): decreased

SMILES: O=C(O)c1cc(/N=N/c2ccc(S(=O)(=O)Nc3ccccn3)cc2)ccc1O [SASP]
- colon histopathology finding [13]: no obvious lesions
